According to ChEMBL document CHEMBL1146538, “Antioxidative glycosides from the leaves of Ligustrum robustum” (J Nat Prod, 2003):
Activity calls are given as the source filed them. The calls are words filed in the database; no cut-off is given here.

Tests used:
[1] = test system: Erythrocyte; test: (§1) Antioxidant activity assessed as inhibition of AAPH-induced hemolysis in rat RBC after 3 hrs; type: functional, cell-based
Method in brief: (§2)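 Rat blood drawn from abdominal aorta; RBC separated by centrifugation (2500 rpm, 10 min), washed three times with five volumes PBS pH 7.4. 2 mL RBC suspension mixed with 2 mL PBS containing varying glycoside amounts, then 1 mL of 400 mM AAPH in PBS; shaken at 37 °C for 3 h. Diluted with 8 mL PBS, centrifuged, supernatant A540 read; % inhibition versus control.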

[2] = as §1; type: functional, cell-based; conditions: erythrocyte; method in brief: as §2

SMILES | Activity [1] | IC50 [2]
C=C(C)C(=O)CC/C(C)=C/CO[C@@H]1O[C@H](CO)[C@@H](OC(=O)/C=C/c2ccc(O)cc2)[C@H](O[C@@H]2O[C@@H](C)[C@H](O)[C@@H](O)[C@H]2O)[C@H]1O | inactive | –
CC(C)=CCC/C(C)=C/CO[C@@H]1O[C@H](CO)[C@@H](OC(=O)/C=C/c2ccc(O)cc2)[C@H](O[C@@H]2O[C@@H](C)[C@H](O)[C@@H](O)[C@H]2O)[C@H]1O | inactive | –
CC(C)=CCC/C(C)=C/CO[C@@H]1O[C@H](COC(=O)/C=C/c2ccc(O)cc2)[C@@H](O)[C@H](O[C@@H]2O[C@@H](C)[C@H](O)[C@@H](O)[C@H]2O)[C@H]1O | inactive | –
C[C@@H]1O[C@@H](O[C@@H]2[C@@H](O)[C@H](OCCc3ccc(O)c(O)c3)O[C@H](CO)[C@H]2OC(=O)/C=C/c2ccc(O)c(O)c2)[C@H](O)[C@H](O)[C@H]1O [ACETOSIDE] | – | 28 µM
O=c1cc(-c2ccc(O)cc2)oc2cc(O[C@@H]3O[C@H](CO)[C@@H](O)[C@H](O)[C@H]3O)cc(O)c12 [APIGETRIN] | – | 88.4 µM
C[C@@H]1O[C@@H](O[C@@H]2[C@@H](O)[C@@H](O)[C@H](O[C@@H]3[C@@H](O)[C@H](OCCc4ccc(O)c(O)c4)O[C@H](CO)[C@H]3OC(=O)/C=C/c3ccc(O)c(O)c3)O[C@H]2C)[C@H](O)[C@H](O)[C@H]1O [LIGUPURPUROSIDE A] | – | 26.3 µM
C[C@@H]1O[C@@H](O[C@@H]2[C@@H](O)[C@@H](O)[C@H](O[C@@H]3[C@@H](O)[C@H](OCCc4ccc(O)cc4)O[C@H](CO)[C@H]3OC(=O)/C=C/c3ccc(O)cc3)O[C@H]2C)[C@H](O)[C@H](O)[C@H]1O [LIGUPURPUROSIDE B] | – | 80.4 µM
C/C(=C\CO[C@@H]1O[C@H](CO)[C@@H](OC(=O)/C=C/c2ccc(O)cc2)[C@H](O[C@@H]2O[C@@H](C)[C@H](O)[C@@H](O)[C@H]2O)[C@H]1O)C/C=C\C(C)(C)O [LIGUROBUSTOSIDE I] | – | 340 µM
C[C@@H]1O[C@@H](O[C@@H]2[C@@H](O)[C@@H](O)[C@H](O[C@@H]3[C@@H](O)[C@H](OCCc4ccc(O)cc4)O[C@H](CO)[C@H]3O)O[C@H]2C)[C@H](O)[C@H](O)[C@H]1O [LIGUROBUSTOSIDE M] | – | 134 µM
C[C@@H]1O[C@@H](O[C@@H]2[C@@H](O)[C@@H](O)[C@H](O[C@@H]3[C@@H](O)[C@H](OCCc4ccc(O)cc4)O[C@H](CO)[C@H]3OC(=O)/C=C/c3ccc(O)c(O)c3)O[C@H]2C)[C@H](O)[C@H](O)[C@H]1O [LIGUROBUSTOSIDE N] | – | 21.8 µM
C[C@@H]1O[C@@H](O[C@@H]2[C@@H](O)[C@H](OCCc3ccc(O)cc3)O[C@H](COC(=O)/C=C/c3ccc(O)cc3)[C@H]2O)[C@H](O)[C@H](O)[C@H]1O [OSMANTHUSIDE B6] | – | 91.7 µM
C[C@@H]1O[C@@H](O[C@@H]2[C@@H](O)[C@H](OCCc3ccc(O)cc3)O[C@H](CO)[C@H]2OC(=O)/C=C/c2ccc(O)cc2)[C@H](O)[C@H](O)[C@H]1O [OSMANTHUSIDE B] | – | 160 µM
C[C@@H]1O[C@@H](O[C@H]2[C@H](Oc3cc(O)c4c(=O)cc(-c5ccc(O)cc5)oc4c3)O[C@H](CO)[C@@H](O)[C@@H]2O)[C@H](O)[C@H](O)[C@H]1O [RHOIFOLIN] | – | 95.9 µM
Cc1c(C)c2c(c(C)c1O)CCC(C)(C(=O)O)O2 (centres undefined) [TROLOX] | – | 101 µM
